# ChEMBL document CHEMBL2010768, “Optimization of Potent Inhibitors of P. falciparum Dihydroorotate Dehydrogenase for the Treatment of Malaria” (ACS Med Chem Lett, 2011)
# Activity calls are given as the source filed them. The calls are words filed in the database; no cut-off is given here.
# Legend:
# [1] = test system: Plasmodium falciparum; assay: Antimalarial activity against Plasmodium falciparum 3D70087/N9 infected in po dosed NOD-scid IL-2Rgamma-null mouse model compound administered bid for 4 to 7 days by FACS analysis; assay type: functional; conditions: 3D7 0087/N9, 4TO7, po
# How it was run: (§1)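 Oral dosing in mouse malaria models. Efficacy is expressed as ED50, ED90 and ED99 in mg/kg/day.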
# [2] = test system: Salmonella typhimurium; assay: Mutagenic activity in S9-induced Salmonella typhimurium 1535 up to 100 uM by Ames test; assay type: toxicity, organism-based; conditions: salmonella enterica subsp. enterica serovar typhimurium
# [3] = Oral bioavailability in rat at 3 mg/kg by LC-MS/MS analysis; assay type: ADME, organism-based; conditions: in vivo
# [4] = test system: Salmonella typhimurium; assay: Mutagenic activity in Salmonella typhimurium 100 up to 100 uM by Ames test; assay type: toxicity, organism-based; conditions: salmonella enterica subsp. enterica serovar typhimurium
# [5] = Half life in rat at 1 mg/kg, iv by LC-MS/MS analysis; assay type: ADME, organism-based; design: dose 1 mg/kg, route intravenous; conditions: in vivo
# [6] = Volume of distribution at steady state in rat at 1 mg/kg, iv by LC-MS/MS analysis; assay type: ADME, organism-based; design: dose 1 mg/kg, route intravenous; conditions: in vivo, read-out: Vdss
# [7] = test system: Salmonella typhimurium; assay: Mutagenic activity in S9-induced Salmonella typhimurium 100 up to 100 uM by Ames test; assay type: toxicity, organism-based; conditions: salmonella enterica subsp. enterica serovar typhimurium
# [8] = Cmax in rat at 3 mg/kg, po by LC-MS/MS analysis; assay type: ADME, organism-based; design: dose 3 mg/kg, route oral; conditions: in vivo
# [9] = Clearance in human liver microsomes by LC-MS/MS analysis; assay type: ADME, Microsome
# How it was run: (§2)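 Liver microsome incubation. Predicted clearance is derived from a well-stirred model corrected for microsomal and protein binding.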
# [10] = Clearance in mouse liver microsomes by LC-MS/MS analysis; assay type: ADME, Microsome; how it was run: as §2
# [11] = test system: Plasmodium falciparum; assay: Antiplasmodial activity against Plasmodium falciparum Dd2 infected in […] after 72 hrs by SYBR green assay; assay type: functional, organism-based; conditions: Dd2, 72 h
# [12] = test system: Canis familiaris; assay: Oral bioavailability in dog at 3 mg/kg by LC-MS/MS analysis; assay type: ADME, organism-based, Canis lupus familiaris; conditions: in vivo
# [13] = test system: Plasmodium berghei; assay: Inhibition of Plasmodium berghei DHODH after 20 mins by 2,6-dichloroindophenol-reduction based assay
# [14] = Cmax in rat at 50 to 600 mg/kg, po qd for 7 days measured after 7 days washout period; assay type: ADME, organism-based; design: dose 50-600 mg/kg, route oral; conditions: in vivo
# How it was run: (§3)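 Rats dosed orally once daily for 7 days at 0 (control), 50, 150, 450 and 600 mg/kg, then a 7-day washout. NOAEL determined, with Cmax and AUC reported at that exposure.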
# [15] = test system: Plasmodium berghei; assay: Antimalarial activity against Plasmodium berghei ANKA infected in orally dosed mouse model compound administered at 9 hrs post-infection on first day followed by bid for subsequent 3 days; assay type: functional; conditions: po; how it was run: as §1
# [16] = Plasma protein binding in mouse by LC-MS/MS analysis; assay type: ADME, cell-free; conditions: read-out: PPB (converted)
# [17] = test system: Canis familiaris; assay: AUC (0 to infinity) in dog at 1 mg/kg, iv by LC-MS/MS analysis; assay type: ADME, organism-based, Canis lupus familiaris, Plasma; design: dose 1 mg/kg, route intravenous, time infinity; conditions: in vivo
# [18] = Plasma protein binding in rat by LC-MS/MS analysis; assay type: ADME, cell-free; conditions: read-out: PPB (converted)
# [19] = test system: Salmonella typhimurium; assay: Mutagenic activity in Salmonella typhimurium 1535 up to 100 uM by Ames test; assay type: toxicity, organism-based; conditions: salmonella enterica subsp. enterica serovar typhimurium
# [20] = test system: Salmonella typhimurium; assay: Mutagenic activity in Salmonella typhimurium TA98 up to 100 uM by Ames test; assay type: toxicity, organism-based; conditions: salmonella enterica subsp. enterica serovar typhimurium
# [21] = biological target: Cytochrome P450 3A4 (Homo sapiens, UniProt P08684); assay: Inhibition of human CYP3A4 using midazolam as substrate after 5 mins by LC-MS/MS analysis; assay type: ADME
# Sequence of Cytochrome P450 3A4 (P08684 whole entry): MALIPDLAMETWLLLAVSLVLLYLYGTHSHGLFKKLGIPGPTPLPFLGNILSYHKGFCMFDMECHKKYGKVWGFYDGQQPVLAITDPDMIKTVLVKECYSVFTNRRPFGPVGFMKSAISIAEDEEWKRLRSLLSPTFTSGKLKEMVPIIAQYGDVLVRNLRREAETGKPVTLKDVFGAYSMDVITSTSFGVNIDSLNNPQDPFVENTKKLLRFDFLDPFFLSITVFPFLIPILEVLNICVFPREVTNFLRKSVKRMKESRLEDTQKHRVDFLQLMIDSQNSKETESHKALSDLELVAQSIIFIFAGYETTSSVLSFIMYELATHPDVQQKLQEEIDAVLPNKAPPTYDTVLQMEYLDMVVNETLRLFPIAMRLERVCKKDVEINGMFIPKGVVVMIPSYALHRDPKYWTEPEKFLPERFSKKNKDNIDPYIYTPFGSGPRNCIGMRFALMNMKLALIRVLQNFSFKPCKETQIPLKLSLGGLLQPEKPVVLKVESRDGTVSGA
# [22] = Permeability of the compound by parallel artificial membrane permeation assay; assay type: ADME; conditions: PAMPA; read-out: permeability
# [23] = Clearance in rat at 1 mg/kg, iv by LC-MS/MS analysis; assay type: ADME, organism-based; design: dose 1 mg/kg, route intravenous; conditions: in vivo
# [24] = test system: Salmonella typhimurium; assay: Mutagenic activity in S9-induced Salmonella typhimurium TA98 up to 100 uM by Ames test; assay type: toxicity, organism-based; conditions: salmonella enterica subsp. enterica serovar typhimurium
# [25] = biological target: T1, Cytochrome P450 1A2 (Homo sapiens, UniProt P05177); assay: Inhibition of human CYP1A2 using phenacetin as substrate after 10 mins by LC-MS/MS analysis; assay type: ADME
# T1 sequence (P05177 whole entry): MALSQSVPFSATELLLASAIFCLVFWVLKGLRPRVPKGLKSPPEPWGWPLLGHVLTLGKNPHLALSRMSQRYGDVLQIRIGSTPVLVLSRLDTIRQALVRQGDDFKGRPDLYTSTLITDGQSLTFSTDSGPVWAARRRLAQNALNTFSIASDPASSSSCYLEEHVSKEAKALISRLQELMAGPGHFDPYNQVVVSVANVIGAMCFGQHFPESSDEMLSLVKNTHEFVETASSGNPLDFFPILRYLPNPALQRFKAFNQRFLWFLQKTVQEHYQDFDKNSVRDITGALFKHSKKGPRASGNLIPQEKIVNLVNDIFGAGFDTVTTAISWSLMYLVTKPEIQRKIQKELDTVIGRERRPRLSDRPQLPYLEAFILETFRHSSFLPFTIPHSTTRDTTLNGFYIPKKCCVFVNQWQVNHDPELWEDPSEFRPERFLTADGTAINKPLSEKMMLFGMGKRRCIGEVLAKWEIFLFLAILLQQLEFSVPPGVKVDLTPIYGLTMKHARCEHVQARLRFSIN
# [26] = AUC (0 to infinity) in rat at 3 mg/kg, po by LC-MS/MS analysis; assay type: ADME, organism-based; design: time infinity, dose 3 mg/kg, route oral; conditions: plasma
# [27] = Toxicity in po dosed rat administered qd for 7 days measured after 7 days washout period; assay type: organism-based; conditions: in vivo; how it was run: as §3
# [28] = Half life in dog at 1 mg/kg, iv by LC-MS/MS analysis; assay type: ADME, organism-based, Canis lupus familiaris; design: dose 1 mg/kg, route intravenous; conditions: in vivo
# [29] = Clearance in dog at 1 mg/kg, iv by LC-MS/MS analysis; assay type: ADME, organism-based, Canis lupus familiaris; design: dose 1 mg/kg, route intravenous; conditions: in vivo
# [30] = AUC in rat at 50 to 600 mg/kg, po qd for 7 days measured after 7 days washout period; assay type: ADME, organism-based; design: dose 50-600 mg/kg, route oral; conditions: plasma; how it was run: as §3
# [31] = Plasma protein binding in dog by LC-MS/MS analysis; assay type: ADME, cell-free, Canis lupus familiaris; conditions: read-out: PPB (converted)
# [32] = biological target: Cytochrome P450 2C19 (Homo sapiens, UniProt P33261); assay: Inhibition of human CYP2C19 using S-mephenytoin as substrate after 45 mins by LC-MS/MS analysis; assay type: ADME
# Sequence of Cytochrome P450 2C19 (P33261 whole entry): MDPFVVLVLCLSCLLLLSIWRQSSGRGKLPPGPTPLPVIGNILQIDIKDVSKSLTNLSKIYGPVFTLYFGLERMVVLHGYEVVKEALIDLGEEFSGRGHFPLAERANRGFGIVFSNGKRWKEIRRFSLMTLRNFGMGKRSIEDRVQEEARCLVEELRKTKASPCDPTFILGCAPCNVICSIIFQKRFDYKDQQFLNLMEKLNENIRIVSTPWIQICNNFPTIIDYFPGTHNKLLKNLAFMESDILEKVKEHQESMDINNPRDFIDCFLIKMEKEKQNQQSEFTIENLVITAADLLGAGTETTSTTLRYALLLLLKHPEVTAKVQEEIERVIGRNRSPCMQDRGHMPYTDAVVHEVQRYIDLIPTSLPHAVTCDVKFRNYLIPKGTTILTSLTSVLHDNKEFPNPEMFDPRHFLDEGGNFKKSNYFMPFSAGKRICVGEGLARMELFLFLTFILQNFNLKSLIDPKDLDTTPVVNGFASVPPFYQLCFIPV
# [33] = AUC (0 to infinity) in rat at 1 mg/kg, iv by LC-MS/MS analysis; assay type: ADME, organism-based; design: time infinity, dose 1 mg/kg, route intravenous; conditions: plasma
# [34] = biological target: Cytochrome P450 2C9 (Homo sapiens, UniProt P11712); assay: Inhibition of human CYP2C9 using diclofenac as substrate after 10 mins by LC-MS/MS analysis; assay type: ADME
# Sequence of Cytochrome P450 2C9 (P11712 whole entry): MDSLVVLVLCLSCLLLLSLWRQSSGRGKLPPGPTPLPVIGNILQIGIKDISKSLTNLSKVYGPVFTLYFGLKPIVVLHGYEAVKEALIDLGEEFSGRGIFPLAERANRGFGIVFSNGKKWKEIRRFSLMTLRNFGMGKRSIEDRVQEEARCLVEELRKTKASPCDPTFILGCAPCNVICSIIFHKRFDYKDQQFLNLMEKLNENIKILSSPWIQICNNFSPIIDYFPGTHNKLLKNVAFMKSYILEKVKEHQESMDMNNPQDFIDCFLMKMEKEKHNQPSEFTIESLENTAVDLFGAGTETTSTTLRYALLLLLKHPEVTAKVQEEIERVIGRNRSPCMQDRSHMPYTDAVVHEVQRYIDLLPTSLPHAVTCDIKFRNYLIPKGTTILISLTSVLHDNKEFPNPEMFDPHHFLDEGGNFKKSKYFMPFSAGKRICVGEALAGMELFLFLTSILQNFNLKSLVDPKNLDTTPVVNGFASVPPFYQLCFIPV
# [35] = test system: Plasmodium falciparum; assay: Antiplasmodial activity against Plasmodium falciparum 3D7 infected in […] after 72 hrs by SYBR green assay; assay type: functional, organism-based; conditions: 3D7, 72 h
# [36] = Volume of distribution at steady state in dog at 1 mg/kg, iv by LC-MS/MS analysis; assay type: ADME, organism-based, Canis lupus familiaris; design: dose 1 mg/kg, route intravenous; conditions: in vivo, read-out: Vdss
# [37] = Plasma protein binding in human by LC-MS/MS analysis; assay type: ADME, cell-free; conditions: read-out: PPB (converted)
# [38] = test system: Canis familiaris; assay: AUC (0 to infinity) in dog at 3 mg/kg, po by LC-MS/MS analysis; assay type: ADME, organism-based, Canis lupus familiaris, Plasma; design: time infinity, dose 3 mg/kg, route oral; conditions: in vivo
# [39] = biological target: T2, Dihydroorotate dehydrogenase (Plasmodium falciparum, UniProt Q54A96); assay: Inhibition of Plasmodium falciparum DHODH after 20 mins by 2,6-dichloroindophenol-reduction based assay
# T2 sequence (Q54A96 whole entry): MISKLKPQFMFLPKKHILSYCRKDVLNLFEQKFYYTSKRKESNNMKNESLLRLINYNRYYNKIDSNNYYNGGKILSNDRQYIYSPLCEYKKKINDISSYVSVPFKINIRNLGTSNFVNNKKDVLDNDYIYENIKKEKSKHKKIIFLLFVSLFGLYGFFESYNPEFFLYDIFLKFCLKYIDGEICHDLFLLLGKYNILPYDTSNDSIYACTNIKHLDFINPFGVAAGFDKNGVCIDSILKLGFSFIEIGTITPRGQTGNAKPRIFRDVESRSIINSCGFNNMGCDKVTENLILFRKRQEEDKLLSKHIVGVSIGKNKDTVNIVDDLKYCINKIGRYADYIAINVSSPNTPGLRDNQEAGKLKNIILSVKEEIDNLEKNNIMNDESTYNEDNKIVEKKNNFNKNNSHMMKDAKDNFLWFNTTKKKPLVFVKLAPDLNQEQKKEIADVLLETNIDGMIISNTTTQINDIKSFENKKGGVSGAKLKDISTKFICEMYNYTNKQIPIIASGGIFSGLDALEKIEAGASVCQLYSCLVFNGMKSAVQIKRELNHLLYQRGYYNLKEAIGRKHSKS
# [40] = biological target: Cytochrome P450 2D6 (Homo sapiens, UniProt P10635); assay: Inhibition of human CYP2D6 using bufuralol as substrate after 10 mins by LC-MS/MS analysis; assay type: ADME
# Sequence of Cytochrome P450 2D6 (P10635 whole entry): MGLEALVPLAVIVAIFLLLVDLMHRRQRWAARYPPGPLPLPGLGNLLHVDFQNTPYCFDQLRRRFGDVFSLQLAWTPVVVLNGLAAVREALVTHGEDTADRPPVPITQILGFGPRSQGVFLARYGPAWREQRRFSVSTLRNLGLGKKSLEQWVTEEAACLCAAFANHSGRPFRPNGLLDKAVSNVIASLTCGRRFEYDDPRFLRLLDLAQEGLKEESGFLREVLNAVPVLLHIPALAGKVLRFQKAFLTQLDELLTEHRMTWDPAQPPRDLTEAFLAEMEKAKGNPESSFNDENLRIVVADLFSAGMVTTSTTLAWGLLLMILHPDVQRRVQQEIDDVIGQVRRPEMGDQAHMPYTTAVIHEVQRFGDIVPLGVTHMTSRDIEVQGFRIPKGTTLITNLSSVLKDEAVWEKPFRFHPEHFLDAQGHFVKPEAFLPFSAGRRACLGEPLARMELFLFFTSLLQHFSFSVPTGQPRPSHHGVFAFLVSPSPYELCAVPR
# [41] = test system: Plasmodium vivax; assay: Inhibition of Plasmodium vivax DHODH after 20 mins by 2,6-dichloroindophenol-reduction based assay
# [42] = Cmax in dog at 3 mg/kg, po by LC-MS/MS analysis; assay type: ADME, organism-based, Canis lupus familiaris; design: dose 3 mg/kg, route oral; conditions: in vivo
# [43] = Unbound fraction in human plasma; assay type: ADME, cell-free
smiles,measurement,setting,value
Cc1nc2c(C#N)cccc2n1-c1ccc(C(=O)NC2CC2)s1,ED50,[1],13 mg/kg/day
same,ED90,[1],27 mg/kg/day
same,ED99,[1],60 mg/kg/day
same,Activity,[2],Non-toxic
same,bioavailability,[3],49%
same,Activity,[4],Non-toxic
same,half-life,[5],51 min
same,Vd,[6],0.995 L/kg
same,Activity,[7],Non-toxic
same,Cmax,[8],618 ng/mL
same,CLhep predicted,[9],< 4 mL/min/kg
same,CLhep predicted,[10],26 mL/min/kg
same,IC50,[11],0.01 µM
same,F,[12],19%
same,inhibition,[13],Active
same,Cmax,[14],29000 ng/mL
same,ED50,[15],13 mg/kg/day
same,ED90,[15],28 mg/kg/day
same,ED99,[15],62 mg/kg/day
same,fraction unbound,[16],0.182
same,AUC,[17],1500 ng·h/mL
same,fraction unbound,[18],0.22
same,Activity,[19],Non-toxic
same,Activity,[20],Non-toxic
same,IC50,[21],> 10 µM
same,Papp,[22],49 ×10⁻⁶ cm/s
same,clearance,[23],24 mL/min/kg
same,Activity,[24],Non-toxic
same,IC50,[25],> 10 µM
same,AUC(0-inf),[26],1040 ng·h/mL
same,NOAEL at 168 h,[27],> 600 mg/kg
same,half-life,[28],31.2 min
same,clearance,[29],6.7 mL/min/kg
same,AUC at 168 h,[30],328000 ng·h/mL
same,fraction unbound,[31],0.312
same,IC50,[32],> 10 µM
same,AUC(0-inf),[33],703 ng·h/mL
same,IC50,[34],> 10 µM
same,IC50,[35],0.007 µM
same,Vd,[36],0.279 L/kg
same,fraction unbound,[37],0.112
same,AUC,[38],359 ng·h/mL
same,IC50,[39],0.04 µM
same,IC50,[40],> 10 µM
same,inhibition,[41],Active
same,Cmax,[42],1110 ng/mL
same,fraction unbound,[43],0.11
